# Bioassay records deposited in PubChem by The Scripps Research Institute Molecular Screening Center.
# CHRM4 PAM = positive allosteric modulators of human muscarinic M4 receptor; P08173; CHO-K1 hM4/Gqi5, Fluo-8 calcium fluorescence, ACh EC20; 0% = ACh EC20, 100% = maximal ACh; activation, % at 3 µM; hit rate 0.4% among 360,000;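 active = activation above its plate's cutoff, the mean activation of sample wells plus 3 SD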
# CHRM5 PAM = positive allosteric modulators of human muscarinic M5 receptor; hit rate 0.3% among 360,000; CHO-K1 hM5, Fluo-8 calcium, ACh EC20 PAM; 0% = ACh EC20, 100% = ACh EC100; activation, % at 3 µM;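 active = activation above the run cutoff, the mean activation of all test compounds plus 3 SD, cut at about 18% in these data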
# Target sequence (P08912 whole entry, looked up): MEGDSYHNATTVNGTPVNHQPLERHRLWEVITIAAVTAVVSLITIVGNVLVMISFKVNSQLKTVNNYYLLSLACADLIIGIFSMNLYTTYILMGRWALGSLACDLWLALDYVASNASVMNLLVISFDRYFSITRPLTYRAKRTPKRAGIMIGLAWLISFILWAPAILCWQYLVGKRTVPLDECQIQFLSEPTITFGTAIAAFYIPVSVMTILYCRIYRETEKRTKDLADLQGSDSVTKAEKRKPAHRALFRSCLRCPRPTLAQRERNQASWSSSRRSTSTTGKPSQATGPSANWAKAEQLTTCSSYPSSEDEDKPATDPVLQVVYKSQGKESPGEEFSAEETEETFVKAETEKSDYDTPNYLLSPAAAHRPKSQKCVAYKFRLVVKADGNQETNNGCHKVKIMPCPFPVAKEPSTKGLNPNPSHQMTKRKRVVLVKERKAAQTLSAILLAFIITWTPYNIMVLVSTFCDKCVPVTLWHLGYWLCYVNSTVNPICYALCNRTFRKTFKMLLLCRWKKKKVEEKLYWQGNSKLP
#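 Test system: CHO-K1 hM5 cells / Doses: single-point, 3 µM nominal / Times: Post-acetylcholine fluorescence recording 140 s / Technique: Fluo-8 calcium fluorescence / Measure: Max/basal fluorescence ratio as % of EC20–EC100 ACh window / Benchmarks: low control EC20 acetylcholine (0%), high control EC100 acetylcholine (100%) / Replicates: one well per compound, no replicates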
# CHRM4 agonist = agonists of human muscarinic M4 receptor (CHRM4) | P08173 | CHO-K1 hM4/Gqi5, Fluo-8 calcium fluorescence; vehicle 0%, full acetylcholine response 100% | activation, % at 3 µM | hit rate 0.14% among 360,000 | AID 624127;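 active = activation above the run mean over all test wells plus 3 SD, cut at about 32% in these data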;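 also: peak over basal fluorescence ratio per well then scaled between controls; 0% = DMSO wells and 100% = acetylcholine at EC100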
# CHRM4 antagonist = antagonists of human muscarinic M4 receptor (CHRM4); P08173; CHO-hM4 cells, ACh EC80, Fluo-8 calcium fluorescence; inhibition, % at 3 µM; hit rate 0.73% among 360,000; AID 624125;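 active = inhibition above its plate's cutoff, the mean inhibition of sample wells plus 3 SD, cut at about 27% in these data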;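 also: 0% = acetylcholine EC80 with DMSO and 100% = DMSO without agonist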
# M5 antag = antagonists of human muscarinic M5 receptor (CHRM5); P08912; CHO-hM5 cells, Fluo-8 calcium fluorescence, ACh EC80; inhibition, % at 3 µM; hit rate 0.59% among 360,000; AID 624040;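 active = inhibition above a per-plate cutoff, the mean of that plate's test compounds plus 3 SD, cut at about 27% in these data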;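 also: 0% = acetylcholine EC80 with DMSO and 100% = DMSO without agonist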
# M5 ag = CHRM5 agonism in calcium assay; P08912; CHO-K1 hM5 cells, Fluo-8 calcium fluorescence; 0% DMSO wells, 100% maximal acetylcholine response; activation, % at 3 µM; hit rate 0.19% among 360,000; AID 624037;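 active = activation above the run's mean over test compounds plus 3 SD, cut at about 23% in these data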;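 also: signal is peak over basal fluorescence ratio across the kinetic read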
# Active calls of the source: *; ! = not confirmed by another sample. The list is not random: actives were taken first. Their share in the collection is about 1.8%.
SMILES,CHRM4 PAM,CHRM5 PAM,CHRM4 agonist,CHRM4 antagonist,M5 antag,M5 ag
NS(=O)(=O)c1ccc(CCNC(=O)c2ccc3c(c2)N(Cc2ccccc2)CCS3)cc1,-14.7,-17.7,18.4,12.0,31.0*,-3.6
O=C(CCN1CCc2ccccc2C1)Nc1ccccc1,6.5,35.4*,1.3,-14.4,-4.2,-6.0
CCCNc1ncc2c(=O)[nH][nH]c(=O)c2n1,-6.8,5.6,0.2,4.2,16.4,1.2
Fc1ccc(NC(=S)NC2CC3CCCC(C2)N3Cc2cccs2)cc1 (stereo unspecified),-5.6,-13.9,3.4,8.2,31.8*,-6.1
NCCc1nnc(SCc2c(Cl)cccc2Cl)o1,7.3,10.3,1.9,-12.5,-11.1,-9.5
COc1ccc(Cc2n[nH]c(=S)n2NC(=O)Nc2ccc(Cl)c(Cl)c2)cc1,-34.5,-23.5,13.6,23.0,30.2*,5.9
OCCN(CCO)CC(O)CN1c2ccccc2Sc2ccccc21 (stereo unspecified),-6.7,-2.6,1.5,15.8,9.8,-6.9
COc1ccc(NC(=O)c2cccn(CC=C(C)C)c2=O)cc1,4.6,-10.4,3.2,-2.6,10.8,-2.9
Cc1cccc(NC(=O)CN(C)S(=O)(=O)c2ccc3c(c2)n(C)c(=O)c(=O)n3C)c1C,2.1,-2.5,1.5,-3.2,8.5,-4.0
CNC(=S)NCc1ccc2[nH]c(C)cc2c1,5.2,18.2*,0.1,-2.6,1.2,-2.5
c1ccc(COc2ccc(OCCCN3CCCC3)cc2)cc1,-24.6,-17.0,4.0,8.8,8.6,-5.5
O=C(COC(=O)c1ccccc1C(=O)OCC(=O)NCCc1c[nH]c2ccccc12)NCCc1c[nH]c2ccccc12,-10.2,-38.4,21.1,43.0*,32.4*,0.2
COC(=O)c1ccc(NC(=S)NC2CCCCC2C)cc1 (stereo unspecified),-9.1,-19.5,12.4,-4.9,28.8*,8.3
CC(C)NC(=O)Nc1cccc2c1O[C@H](CN(C)C(=O)Nc1ccccc1)[C@@H](C)CN([C@H](C)CO)C2=O,2.6,2.4,0.3,-3.3,8.0,2.4
Cc1ccc(NC(=O)C2(C)Cc3ccccc3C(=O)O2)cc1 (stereo unspecified),24.8*,16.3,1.7,-4.9,-10.0,3.1
COc1ccc(CN2CCCC(C(=O)c3ccc4c(c3)OCO4)C2)c(F)c1 (stereo unspecified),-14.3,-13.7,4.0,61.4*,-2.5,-10.0
O=[N+]([O-])c1ccc(CN2CCSCC2)cc1,4.3,21.5*,1.0,-11.6,-10.6,2.2
COc1cccc(-c2sc3ccccc3c2-c2ccc(OCCN3CCCCC3)cc2)c1,8.7,-1.2,5.1,33.6*,15.0,-5.1
Fc1ccccc1COc1cccc(/C=N/n2cnnc2)c1,-0.2,3.9,0.5,10.0,-0.1,-2.0
COc1ccc(-c2csc(C(O)c3ccc(F)cc3)n2)cc1 (stereo unspecified),-10.9,-11.1,47.4*,-3.6,-1.1,8.5
CC1Cc2cc(-c3csc(NC(=O)Cc4cccs4)n3)ccc2N1S(C)(=O)=O (stereo unspecified),-26.2,-17.8,17.1,28.5*,14.5,3.7
CCN(CC)c1ccc(NC(=O)C2=CCN(S(=O)(=O)c3ccc(F)cc3)CC2)c(C)c1,-6.5,-7.8,4.3,-6.6,-0.7,2.9
COc1ccccc1NC(=O)c1cc(S(=O)(=O)N2CCCC2)cn1C,2.3,0.0,0.7,1.3,-1.6,2.1
COc1ccc(F)cc1-c1cc(C(=O)NCc2cccc(Cl)c2)[nH]n1,-0.9,-3.6,2.5,-6.9,-1.4,-2.4
CCCc1c(C)nc(N2CCN(c3ccccc3OC)CC2)[nH]c1=O,1.2,-7.8,0.2,2.1,13.4,-1.1
SMILES,CHRM4 PAM,CHRM5 PAM,CHRM4 agonist,CHRM4 antagonist,M5 antag,M5 ag
CC(=O)c1nnn(-c2ccc([N+](=O)[O-])cc2C)c1C,2.3,0.9,0.3,-0.3,10.4,-1.2
O=C(O)C1C2CCC(CC2)C1C(=O)N1CCN(Cc2ccc(F)cc2)CC1 (stereo unspecified),-0.2,2.1,0.0,-3.3,1.6,-2.3
CN(C(=O)CSc1nnc(-c2ccc(OC(F)F)cc2)n1N)C1CCS(=O)(=O)C1 (stereo unspecified),6.8,3.1,1.4,-8.7,-5.8,2.8
CCOC(=O)CCc1c(C)c2ccc(OC3CCCCC3=O)cc2oc1=O (stereo unspecified),-8.0,-6.5,2.2,34.5*,13.1,-0.8
O=C(COC(=O)C1(c2ccccc2)CC1)NNC(=O)c1ccccc1,3.1,-9.1,1.0,1.4,9.7,2.5
CC(Sc1nnc(C2CC2)n1C1CC1)C(=O)c1ccc(Br)cc1 (stereo unspecified),-1.0,3.0,-0.1,7.2,2.6,0.2
COc1ccc(NC(=O)CN2C(=O)NC(C)(C3CC3)C2=O)c(OC)c1 (stereo unspecified),2.0,-3.3,0.1,9.5,14.0,0.5
COc1ccc(NC(=O)CN(C)CC(=O)Nc2cccc(S(=O)(=O)N(C)c3ccccc3)c2)cc1,-8.6,-8.5,10.5,3.3,5.0,2.1
C=CC[C@@H](CC(=O)N(CCO)Cc1ccccc1)C(=O)N[C@H](COC(=O)[C@@H](CC=C)Cc1ccc(F)cc1)Cc1ccccc1,-11.5,-24.8,11.4,31.0*,18.2,-1.6
Nc1nonc1N/N=C\c1ccccc1,10.5,2.4,0.8,27.1*,7.2,-0.4
CCN(CC)CCOC(=O)C1(c2ccccc2)CCCC1,-35.3,-16.4,1.9,98.5*,99.3*,-6.1
CC(=O)c1cnc(N2CCCCC2)nc1C,15.6,18.2*,1.5,30.9*,-2.4,-1.5
Cc1cccc(NC(=O)CN2C(=O)NC3(CCCCCCC3)C2=O)c1C,1.2,2.7,0.9,-5.8,20.6,3.1
O=C(CN1C(=O)CSC1=O)c1ccccc1,8.7,44.8*,0.9,-11.5,-6.0,-2.7
c1ccc(CNc2ncnc3ccccc23)cc1,-13.3,-13.5,33.8*!,38.2*!,20.4,24.0*!
Cc1ccn2c(=O)c(NC(=O)c3ccc(Br)o3)c(C)nc2c1,22.6*,-7.0,0.9,6.8,1.6,0.4
O=C(O)C1CCN(C(=O)c2cccc3ccccc23)CC1,17.7*,5.2,1.4,-26.0,-7.0,0.5
c1ccc(CCNc2ncnc3ccccc23)cc1,-6.3,-15.6,13.5,21.9,30.0*,6.1
C=CCN1C(=O)C2(OCCCO2)c2cc(C)ccc21,-2.3,20.1*,1.1,0.0,-2.8,2.3
Cc1cccc(NC(=S)N(CCN(C)C)Cc2cc3cc(C)ccc3[nH]c2=O)c1,11.8,7.6,1.8,1.6,-0.1,20.0
O=C(Cn1nnc(-c2ccccc2)n1)NNC(=O)c1cccc([N+](=O)[O-])c1,1.8,1.4,1.3,1.0,11.7,-1.1
